Tests used:
UACC-903 [1] = test: Induction of apoptosis in human UACC-903 cells assessed as viable cells at 1 uM after 24 hrs using annexin-V-PE/7-AAD double staining by flow cytometry; format: functional; details: UACC-903, 24 h, read-out: Activity
Summary of the method: (§1)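 UACC 903 cells were exposed 24 h at 37 °C to 1, 5 or 25 µM, with DMSO as control. Cells were harvested, washed twice in cold PBS and resuspended at 1×10^6 cells/mL in binding buffer. They were stained with 7-AAD plus PE Annexin V for 20 min at room temperature in the dark and run by flow cytometry within 1 h. Gating: double-negative live, 7-AAD+ dead, Annexin V+/7-AAD− early apoptotic. Three separate experiments.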

UACC-903 [2] = test: Induction of apoptosis in human UACC-903 cells assessed as non-viable cells at 25 uM after 24 hrs using annexin-V-PE/7-AAD double staining by flow cytometry; format: functional; summary of the method: as §1
UACC-903 [3] = test: Induction of apoptosis in human UACC-903 cells assessed as increase in apoptotic cells after 24 hrs using annexin-V-PE/7-AAD double staining by flow cytometry; format: functional, cell-based; summary of the method: as §1
UACC-903 [4] = test: Induction of apoptosis in human UACC-903 cells assessed as non-viable cells at 5 uM after 24 hrs using annexin-V-PE/7-AAD double staining by flow cytometry; format: functional; summary of the method: as §1
Mus musculus [5] = test: Systemic toxicity in athymic Harlan Sprague-Dawley nude mouse xenografted with human UACC-903 cells assessed as mortality at 10 mg/kg, ip administered daily for 28 days; format: organism-based; parameters: dose 10 mg/kg, route intraperitoneal; details: in vivo, 672 h
UACC-903 [6] = test: Induction of apoptosis in human UACC-903 cells assessed as viable cells at 5 uM after 24 hrs using annexin-V-PE/7-AAD double staining by flow cytometry; format: functional; details: UACC-903, 24 h, read-out: Activity; summary of the method: as §1
UACC-903 [7] = test: Induction of apoptosis in human UACC-903 cells assessed as non-viable cells at 1 uM after 24 hrs using annexin-V-PE/7-AAD double staining by flow cytometry; format: functional; summary of the method: as §1
UACC-903 [8] = test: Cytotoxicity against human UACC-903 cells after 24 hrs by MTS assay; format: functional, cell-based; details: UACC-903, 24 h
Summary of the method: (§2)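 Cells in DMEM with 10% FBS at 37 °C and 5% CO2 were plated at 5×10^3 per well and grown 24 h. They were then exposed 24 or 72 h to 0.5, 1, 5, 10, 25 and 50 µM, with final DMSO 0.5% and DMSO controls. MTS/PMS was added for 4 h at 37 °C. A492 was read with the medium blank subtracted and expressed as % of control. IC50 was taken from three independent experiments (mean ± S.E.).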

UACC-903 [9] = test: Induction of apoptosis in human UACC-903 cells assessed as early apoptotic cells at 5 uM after 24 hrs using annexin-V-PE/7-AAD double staining by flow cytometry; format: functional; summary of the method: as §1
UACC-903 [10] = test: Antitumor activity against human UACC-903 cells xenografted in athymic Harlan Sprague-Dawley nude mouse assessed as reduction in tumor growth at 9.5 to 10.6 mg/kg, ip administered thrice per week for 24 days measured after 21 days; format: functional; details: dose mg/kg 9.5-10.6; route intraperitoneal
Summary of the method: (§3)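 Female athymic nude mice, 4–6 weeks old, received 5×10^6 UACC 903 cells s.c. in DMEM/10% FBS above both rib cages. After six days they were randomized at 5 mice/group, 2 tumors/mouse. Dosing was i.p. Mon/Wed/Fri, with one arm dosed daily; controls got DMSO vehicle. Tumor dimensions (calipers, mm³) and body weight were recorded three times weekly.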

Mus musculus [11] = test: Systemic toxicity in Swiss Webster mouse assessed as weight loss at 10 mg/kg, ip administered every day for 28 days; format: organism-based; parameters: dose 10 mg/kg, route intraperitoneal; details: in vivo, 672 h
Summary of the method: (§4)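 Swiss Webster mice, n = 4 per group, dosed i.p. once daily for 28 days at 5, 7.5, 10 or 15 mg/kg body weight. Body weight recorded twice per week; deaths noted over the dosing period.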

UACC-903 [12] = test: Cytotoxicity against human UACC-903 cells assessed as decrease in cell viability after 72 hrs by MTS assay; format: functional, cell-based; summary of the method: as §2
UACC-903 [13] = test: Induction of apoptosis in human UACC-903 cells assessed as late apoptotic cells at 25 uM after 24 hrs using annexin-V-PE/7-AAD double staining by flow cytometry; format: functional; summary of the method: as §1
1205Lu [14] = test: Cytotoxicity against human 1205 Lu cells assessed as decrease in cell viability after 72 hrs by MTS assay; format: functional, cell-based; summary of the method: as §2
UACC-903 [15] = test: Induction of apoptosis in human UACC-903 cells assessed as early apoptotic cells at 25 uM after 24 hrs using annexin-V-PE/7-AAD double staining by flow cytometry; format: functional; summary of the method: as §1
[16] = Cytotoxicity against human A375-S2 cells after 24 hrs by MTS assay; format: functional, cell-based; details: A375-S2, 24 h; summary of the method: as §2
UACC-903 [17] = test: Induction of apoptosis in human UACC-903 cells assessed as late apoptotic cells at 5 uM after 24 hrs using annexin-V-PE/7-AAD double staining by flow cytometry; format: functional; summary of the method: as §1
Mus musculus [18] = test: Systemic toxicity in Swiss Webster mouse assessed as mortality at 10 mg/kg, ip administered every day for 28 days; format: organism-based; parameters: dose 10 mg/kg, route intraperitoneal; details: in vivo, 672 h; summary of the method: as §4
Mus musculus [19] = test: Systemic toxicity in athymic Harlan Sprague-Dawley nude mouse xenografted with human UACC-903 cells assessed as reduction in body weight at 9.5 to 10.6 mg/kg, ip administered thrice a week for 24 days; format: organism-based; parameters: dose 9.5-10.6 mg/kg, route intraperitoneal; details: in vivo, 576 h; summary of the method: as §3
SK-MEL-37 (Homo sapiens) [20] = test: Cytotoxicity against human SK-MEL-37 cells assessed as decrease in cell viability after 72 hrs by MTS assay
UACC-903 [21] = test: Induction of apoptosis in human UACC-903 cells assessed as viable cells at 25 uM after 24 hrs using annexin-V-PE/7-AAD double staining by flow cytometry; format: functional; details: UACC-903, 24 h, read-out: Activity; summary of the method: as §1
A375-S2 [22] = test: Cytotoxicity against human A375-S2 cells assessed as decrease in cell viability after 24 hrs by MTS assay; format: functional, cell-based; summary of the method: as §2
Mus musculus [23] = test: Systemic toxicity in Swiss Webster mouse assessed as mortality at 15 mg/kg, ip administered every day for 28 days; format: organism-based; parameters: dose 15 mg/kg, route intraperitoneal; details: in vivo, 672 h; summary of the method: as §4
UACC-903 [24] = test: Cytotoxicity against human UACC-903 cells after 72 hrs by MTS assay; format: functional, cell-based; details: UACC-903, 72 h; summary of the method: as §2
[25] = Cytotoxicity against human 1205 Lu cells after 72 hrs by MTS assay; format: functional, cell-based; summary of the method: as §2
[26] = Cytotoxicity against human A375-S2 cells after 72 hrs by MTS assay; format: functional, cell-based; details: A375-S2, 72 h; summary of the method: as §2
UACC-903 [27] = test: Induction of apoptosis in human UACC-903 cells assessed as early apoptotic cells at 1 uM after 24 hrs using annexin-V-PE/7-AAD double staining by flow cytometry; format: functional; summary of the method: as §1
UACC-903 [28] = test: Induction of apoptosis in human UACC-903 cells assessed as late apoptotic cells at 1 uM after 24 hrs using annexin-V-PE/7-AAD double staining by flow cytometry; format: functional; summary of the method: as §1
SK-MEL-37 (Homo sapiens) [29] = test: Cytotoxicity against human SK-MEL-37 cells assessed as decrease in cell viability after 24 hrs by MTS assay
1205Lu [30] = test: Cytotoxicity against human 1205 Lu cells assessed as decrease in cell viability after 24 hrs by MTS assay; format: functional, cell-based; summary of the method: as §2
Mus musculus [31] = test: Systemic toxicity in Swiss Webster mouse assessed as reduction in body weight at 10 mg/kg, ip administered daily for 28 days; parameters: scale not given: the % may be the effect or the level left; details: in vivo, 672 h
[32] = Cytotoxicity against human SK-MEL-37 cells after 72 hrs by MTS assay; format: functional, cell-based; summary of the method: as §2
A375-S2 [33] = test: Cytotoxicity against human A375-S2 cells assessed as decrease in cell viability after 72 hrs by MTS assay; format: functional, cell-based; summary of the method: as §2
UACC-903 [34] = test: Cytotoxicity against human UACC-903 cells assessed as decrease in cell viability after 24 hrs by MTS assay; format: functional, cell-based; summary of the method: as §2
[35] = Cytotoxicity against human 1205 Lu cells after 24 hrs by MTS assay; format: functional, cell-based; summary of the method: as §2
[36] = Cytotoxicity against human SK-MEL-37 cells after 24 hrs by MTS assay; format: functional, cell-based; summary of the method: as §2
UACC-903 [37] = test: Antitumor activity against human UACC-903 cells xenografted in athymic Harlan Sprague-Dawley nude mouse assessed as reduction in tumor growth at 8.5 to 10 mg/kg, ip administered daily for 24 days measured after 21 days; format: functional; details: dose mg/kg 8.5-10; route intraperitoneal; summary of the method: as §3
UACC-903 [38] = test: Antitumor activity against human UACC-903 cells xenografted in athymic Harlan Sprague-Dawley nude mouse assessed as reduction in tumor growth at 8.5 to 10 mg/kg, ip administered thrice per week for 24 days measured after 21 days; format: functional; details: dose mg/kg 8.5-10; route intraperitoneal; summary of the method: as §3
Mus musculus [39] = test: Systemic toxicity in athymic Harlan Sprague-Dawley nude mouse xenografted with human UACC-903 cells assessed as reduction in body weight at 8.5 to 10 mg/kg, ip administered thrice a week for 24 days; format: organism-based; parameters: dose 8.5-10 mg/kg, route intraperitoneal; details: in vivo, 576 h; summary of the method: as §3

Row | SMILES | viability at 1 µM (UACC-903 [1]) | Activity (UACC-903 [2]) | Activity (UACC-903 [3]) | Activity (UACC-903 [4]) | viability at 5 µM (UACC-903 [6]) | Activity (UACC-903 [7]) | IC50 (UACC-903 [8]) | Activity (UACC-903 [9]) | Activity (Mus musculus [11]) | Activity (UACC-903 [12]) | Activity (UACC-903 [13]) | Activity (1205Lu [14]) | Activity (UACC-903 [15]) | IC50 [16] | Activity (UACC-903 [17]) | Activity (Mus musculus [18]) | Activity (SK-MEL-37 (Homo sapiens) [20]) | viability at 25 µM (UACC-903 [21]) | Activity (A375-S2 [22]) | Activity (Mus musculus [23]) | other results
1 | N=C(N)SCCN1C(=O)c2cccc3cc([N+](=O)[O-])cc(c23)C1=O | 76.9% | 0.32% | Dose-dependent effect | 0.43% | 70.4% | 0.56% | 14.7 µM | 25.1% | Non-toxic | Dose-dependent effect | 12.3% | Dose-dependent effect | 40.2% | 18.4 µM | 3.99% | Non-toxic | Dose-dependent effect | 47.2% | Dose-dependent effect | Toxic | Activity (Mus musculus [5]): Non-toxic; growth inhibition (GI) (UACC-903 [10]): 20%; Activity (Mus musculus [19]): Non-toxic; IC50 (UACC-903 [24]): 6.95 µM; IC50 [25]: 16.4 µM; IC50 [26]: 9.48 µM; Activity (UACC-903 [27]): 20.1%; Activity (UACC-903 [28]): 2.41%; Activity (SK-MEL-37 (Homo sapiens) [29]): Dose-dependent effect; Activity (1205Lu [30]): Dose-dependent effect; Activity (Mus musculus [31]): 10%; IC50 [32]: 15 µM; Activity (A375-S2 [33]): Dose-dependent effect; Activity (UACC-903 [34]): Dose-dependent effect; IC50 [35]: 39.5 µM; IC50 [36]: 23.4 µM
2 | O=C1c2cccc3cccc(c23)C(=O)N1CCN=C=S | 76.3% | 5.59% | Dose-dependent effect | 3.41% | 69.3% | 6.41% | 11.3 µM | 19.4% | Non-toxic | Dose-dependent effect | 7.98% | Dose-dependent effect | 22.1% | 7.93 µM | 7.96% | Non-toxic | Dose-dependent effect | 64.3% | Dose-dependent effect | Toxic | growth inhibition (GI) (UACC-903 [37]): 50%; growth inhibition (GI) (UACC-903 [38]): 30%; IC50 (UACC-903 [24]): 8.04 µM; IC50 [25]: 6.04 µM; IC50 [26]: 5.05 µM; Activity (UACC-903 [27]): 12.4%; Activity (UACC-903 [28]): 4.96%; Activity (SK-MEL-37 (Homo sapiens) [29]): Dose-dependent effect; Activity (1205Lu [30]): Dose-dependent effect; IC50 [32]: 2.2 µM; Activity (Mus musculus [39]): Non-toxic; Activity (A375-S2 [33]): Dose-dependent effect; Activity (UACC-903 [34]): Dose-dependent effect; IC50 [35]: 9.41 µM; IC50 [36]: 5.93 µM

Reference: ChEMBL document CHEMBL1806370, “Development of novel naphthalimide derivatives and their evaluation as potential melanoma therapeutics” (Eur J Med Chem, 2011)
